From ChEMBL document CHEMBL5247575 (J Med Chem, 2018)

Legend:
Escherichia coli [1] = assay: Antibacterial activity against Escherichia coli DH10B transfected with pBC SK (-) KPC-3 by broth microdilution method; format: functional
Bacteria [2] = assay: Inhibition of bacteria PDC-3 assessed as second order rate constant K2/K using nitrocefin as substrate
Bacteria [3] = assay: Inhibition of bacteria ADC-7 assessed as second order rate constant K2/K using nitrocefin as substrate
[4] = Binding affinity to bacteria ADC-7 assessed as dissociation constant
Escherichia coli [5] = assay: Synergistic antibacterial activity against Escherichia coli DH10B assessed as cefepime MIC at 4 ug/ml by broth microdilution method; format: functional; conditions: dose 4 µg/ml
Escherichia coli [6] = assay: Synergistic antibacterial activity against Escherichia coli DH10B transfected with pBC SK (-) PDC-3 assessed as cefepime MIC at 4 ug/ml by broth microdilution method; format: functional; conditions: dose 4 µg/ml
In short: (§1)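 Broth microdilution per CLSI guidelines, using custom frozen panels. […] Each partner drug was also tested alone. MICs were run in triplicate and the modal value is reported.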

Klebsiella pneumoniae [7] = assay: Synergistic antibacterial activity against Klebsiella pneumoniae 660/1568 producing KPC-3 assessed as cefepime MIC at 4 ug/ml by broth microdilution method; format: functional; conditions: dose 4 µg/ml; in short: as §1
Klebsiella pneumoniae [8] = assay: Synergistic antibacterial activity against Klebsiella pneumoniae 1084/1957 producing KPC-3 assessed as cefepime MIC at 4 ug/ml by broth microdilution method; format: functional; conditions: dose 4 µg/ml; in short: as §1
Klebsiella pneumoniae [9] = assay: Synergistic antibacterial activity against Klebsiella pneumoniae 1108/1989 producing KPC-3 assessed as cefepime MIC at 4 ug/ml by broth microdilution method; format: functional; conditions: dose 4 µg/ml; in short: as §1
Klebsiella pneumoniae [10] = assay: Synergistic antibacterial activity against Klebsiella pneumoniae 11978 producing OXA-48 assessed as cefepime MIC at 4 ug/ml by broth microdilution method; format: functional; conditions: dose 4 µg/ml; in short: as §1
Klebsiella pneumoniae [11] = assay: Synergistic antibacterial activity against Klebsiella pneumoniae jefferson 1773 producing OXA-181 assessed as cefepime MIC at 4 ug/ml by broth microdilution method; format: functional; conditions: dose 4 µg/ml
Klebsiella pneumoniae [12] = assay: Synergistic antibacterial activity against Klebsiella pneumoniae jefferson 1775 producing OXA-48 assessed as cefepime MIC at 4 ug/ml by broth microdilution method; format: functional; conditions: dose 4 µg/ml
Pseudomonas aeruginosa [13] = assay: Synergistic antibacterial activity against Pseudomonas aeruginosa CL232 assessed as cefepime MIC at 4 ug/ml by broth microdilution method; format: functional; conditions: dose 4 µg/ml
Pseudomonas aeruginosa [14] = assay: Synergistic antibacterial activity against Pseudomonas aeruginosa 715 assessed as cefepime MIC at 4 ug/ml by broth microdilution method; format: functional; conditions: dose 4 µg/ml
Pseudomonas aeruginosa [15] = assay: Synergistic antibacterial activity against Pseudomonas aeruginosa 839 assessed as cefepime MIC at 4 ug/ml by broth microdilution method; format: functional; conditions: dose 4 µg/ml
Acinetobacter baumannii [16] = assay: Synergistic antibacterial activity against Acinetobacter baumannii PR319 producing OXA-23/24/40 assessed as cefepime MIC at 4 ug/ml by broth microdilution method; format: functional; conditions: dose 4 µg/ml
Klebsiella pneumoniae [17] = assay: Synergistic antibacterial activity against Klebsiella pneumoniae 935/1884 producing KPC-3 assessed as meropenem MIC at 4 ug/ml by broth microdilution method; format: functional; conditions: dose 4 µg/ml
Klebsiella pneumoniae [18] = assay: Synergistic antibacterial activity against Klebsiella pneumoniae 1084/1957 producing KPC-3 assessed as meropenem MIC at 4 ug/ml by broth microdilution method; format: functional; conditions: dose 4 µg/ml; in short: as §1
Klebsiella pneumoniae [19] = assay: Synergistic antibacterial activity against Klebsiella pneumoniae CAV 1636 producing OXA-181 assessed as meropenem MIC at 4 ug/ml by broth microdilution method; format: functional; conditions: dose 4 µg/ml
Klebsiella pneumoniae [20] = assay: Synergistic antibacterial activity against Klebsiella pneumoniae CAV 1543 producing OXA-48 assessed as meropenem MIC at 4 ug/ml by broth microdilution method; format: functional; conditions: dose 4 µg/ml
Pseudomonas aeruginosa [21] = assay: Synergistic antibacterial activity against Pseudomonas aeruginosa 795 assessed as meropenem MIC at 4 ug/ml by broth microdilution method; format: functional; conditions: dose 4 µg/ml
Acinetobacter baumannii [22] = assay: Synergistic antibacterial activity against Acinetobacter baumannii PR323 producing OXA-24/40 assessed as meropenem MIC at 4 ug/ml by broth microdilution method; format: functional; conditions: dose 4 µg/ml
Acinetobacter baumannii [23] = assay: Synergistic antibacterial activity against Acinetobacter baumannii PR381 producing OXA-24/40 assessed as meropenem MIC at 4 ug/ml by broth microdilution method; format: functional; conditions: dose 4 µg/ml
Acinetobacter baumannii [24] = assay: Synergistic antibacterial activity against Acinetobacter baumannii PR474 producing OXA-23/24/40 assessed as meropenem MIC at 4 ug/ml by broth microdilution method; format: functional; conditions: dose 4 µg/ml
Acinetobacter baumannii [25] = assay: Synergistic antibacterial activity against ADC deleted Acinetobacter baumannii transfected with pWH1266 producing OXA-24/40 assessed as meropenem MIC at 4 ug/ml by broth microdilution method; format: functional; conditions: dose 4 µg/ml
Escherichia coli [26] = assay: Synergistic antibacterial activity against Escherichia coli DH10B assessed as cefepime MIC at 8 ug/ml by broth microdilution method; format: functional; conditions: dose 8 µg/ml
Escherichia coli [27] = assay: Synergistic antibacterial activity against Escherichia coli DH10B transfected with pBC SK (-) PDC-3 assessed as cefepime MIC at 8 ug/ml by broth microdilution method; format: functional; conditions: dose 8 µg/ml; in short: as §1
Klebsiella pneumoniae [28] = assay: Synergistic antibacterial activity against Klebsiella pneumoniae 1315/2198 producing KPC-3 assessed as cefepime MIC at 8 ug/ml by broth microdilution method; format: functional; conditions: dose 8 µg/ml; in short: as §1
Klebsiella pneumoniae [29] = assay: Synergistic antibacterial activity against Klebsiella pneumoniae 1354/2241 producing KPC-3 assessed as cefepime MIC at 8 ug/ml by broth microdilution method; format: functional; conditions: dose 8 µg/ml; in short: as §1
Klebsiella pneumoniae [30] = assay: Synergistic antibacterial activity against Klebsiella pneumoniae 440/1360 producing KPC-2 assessed as cefepime MIC at 8 ug/ml by broth microdilution method; format: functional; conditions: dose 8 µg/ml; in short: as §1
Acinetobacter baumannii [31] = assay: Synergistic antibacterial activity against ADC deleted Acinetobacter baumannii transfected with pWH1266 producing OXA-24/40 assessed as cefepime MIC at 8 ug/ml by broth microdilution method; format: functional; conditions: dose 8 µg/ml
Klebsiella pneumoniae [32] = assay: Synergistic antibacterial activity against Klebsiella pneumoniae 901/1860 producing KPC-3 assessed as meropenem MIC at 8 ug/ml by broth microdilution method; format: functional; conditions: dose 8 µg/ml
Klebsiella pneumoniae [33] = assay: Synergistic antibacterial activity against Klebsiella pneumoniae 1108/1989 producing KPC-3 assessed as meropenem MIC at 8 ug/ml by broth microdilution method; format: functional; conditions: dose 8 µg/ml; in short: as §1
Klebsiella pneumoniae [34] = assay: Synergistic antibacterial activity against Klebsiella pneumoniae CAV 1543 producing OXA-48 assessed as meropenem MIC at 8 ug/ml by broth microdilution method; format: functional; conditions: dose 8 µg/ml
Klebsiella pneumoniae [35] = assay: Synergistic antibacterial activity against Klebsiella pneumoniae NY BS producing OXA-232 assessed as meropenem MIC at 8 ug/ml by broth microdilution method; format: functional; conditions: dose 8 µg/ml
Klebsiella pneumoniae [36] = assay: Synergistic antibacterial activity against Klebsiella pneumoniae jefferson 1775 producing OXA-48 assessed as meropenem MIC at 8 ug/ml by broth microdilution method; format: functional; conditions: dose 8 µg/ml
Pseudomonas aeruginosa [37] = assay: Synergistic antibacterial activity against Pseudomonas aeruginosa CL232 assessed as meropenem MIC at 8 ug/ml by broth microdilution method; format: functional; conditions: dose 8 µg/ml
Acinetobacter baumannii [38] = assay: Synergistic antibacterial activity against Acinetobacter baumannii PR420 producing OXA-23/24/40 assessed as meropenem MIC at 8 ug/ml by broth microdilution method; format: functional; conditions: dose 8 µg/ml
Acinetobacter baumannii [39] = assay: Synergistic antibacterial activity against Acinetobacter baumannii PR440 producing OXA-23/24/40 assessed as meropenem MIC at 8 ug/ml by broth microdilution method; format: functional; conditions: dose 8 µg/ml
Acinetobacter baumannii [40] = assay: Synergistic antibacterial activity against Acinetobacter baumannii PR448 producing OXA-23 assessed as meropenem MIC at 8 ug/ml by broth microdilution method; format: functional; conditions: dose 8 µg/ml

SMILES | K (Bacteria [2]) | K (Bacteria [3]) | MIC (Escherichia coli [5]) | MIC (Escherichia coli [6]) | MIC (Klebsiella pneumoniae [7]) | MIC (Klebsiella pneumoniae [8]) | MIC (Klebsiella pneumoniae [9]) | MIC (Klebsiella pneumoniae [10]) | MIC (Klebsiella pneumoniae [11]) | MIC (Klebsiella pneumoniae [12]) | MIC (Pseudomonas aeruginosa [13]) | MIC (Pseudomonas aeruginosa [15]) | MIC (Acinetobacter baumannii [16]) | MIC (Klebsiella pneumoniae [17]) | MIC (Klebsiella pneumoniae [18]) | MIC (Klebsiella pneumoniae [20]) | MIC (Pseudomonas aeruginosa [21]) | MIC (Acinetobacter baumannii [22]) | MIC (Acinetobacter baumannii [23]) | MIC (Acinetobacter baumannii [24]) | further results
NC(=O)[C@@H]1CC[C@@H]2CN1C(=O)N2OS(=O)(=O)[O-].[Na+] [AVIBACTAM SODIUM] | 2.9 10^4/M/s | 3.9 10^3/M/s | ≤ 0.12 µg/mL | ≤ 0.12 µg/mL | ≤ 0.12 µg/mL | ≤ 0.12 µg/mL | ≤ 0.12 µg/mL | 0.25 µg/mL | 1 µg/mL | ≤ 0.12 µg/mL | > 16 µg/mL | 4 µg/mL | > 16 µg/mL | ≤ 0.12 µg/mL | ≤ 0.12 µg/mL | ≤ 0.12 µg/mL | 16 µg/mL | > 16 µg/mL | > 16 µg/mL | > 16 µg/mL | MIC (Escherichia coli [1]): > 16 µg/mL; Kd [4]: 90 nM; MIC (Pseudomonas aeruginosa [14]): 16 µg/mL; MIC (Klebsiella pneumoniae [19]): 1 µg/mL; MIC (Acinetobacter baumannii [25]): > 16 µg/mL
O.O=C(NC1CCNCC1)[C@@H]1CC[C@@H]2CN1C(=O)N2OS(=O)(=O)O [RELEBACTAM] | 4.6 10^4/M/s | 7.8 10^3/M/s | ≤ 0.12 µg/mL | ≤ 0.12 µg/mL | 0.25 µg/mL | 0.25 µg/mL | 0.5 µg/mL | 2 µg/mL | 4 µg/mL | 0.25 µg/mL | 16 µg/mL | 4 µg/mL | > 16 µg/mL | ≤ 0.12 µg/mL | ≤ 0.12 µg/mL | 8 µg/mL | 8 µg/mL | > 16 µg/mL | > 16 µg/mL | > 16 µg/mL | MIC (Escherichia coli [1]): > 16 µg/mL; MIC (Pseudomonas aeruginosa [14]): 16 µg/mL; MIC (Klebsiella pneumoniae [19]): 16 µg/mL; MIC (Acinetobacter baumannii [25]): > 16 µg/mL
O=C(NNC(=O)[C@@H]1CC[C@@H]2CN1C(=O)N2OS(=O)(=O)O)[C@@H]1CCCNC1 [ZIDEBACTAM] | 4.8 10^5/M/s | 3.5 10^4/M/s | ≤ 0.12 µg/mL | ≤ 0.12 µg/mL | ≤ 0.12 µg/mL | ≤ 0.12 µg/mL | ≤ 0.12 µg/mL | ≤ 0.12 µg/mL | ≤ 0.12 µg/mL | ≤ 0.12 µg/mL | 16 µg/mL | 2 µg/mL | > 16 µg/mL | ≤ 0.12 µg/mL | ≤ 0.12 µg/mL | ≤ 0.12 µg/mL | 16 µg/mL | > 16 µg/mL | > 16 µg/mL | > 16 µg/mL | Kd [4]: 32 nM; MIC (Escherichia coli [26]): ≤ 0.12 µg/mL; MIC (Escherichia coli [27]): ≤ 0.12 µg/mL; MIC (Klebsiella pneumoniae [28]): ≤ 0.12 µg/mL; MIC (Klebsiella pneumoniae [29]): ≤ 0.12 µg/mL; MIC (Klebsiella pneumoniae [30]): ≤ 0.12 µg/mL; MIC (Acinetobacter baumannii [31]): 16 µg/mL; MIC (Acinetobacter baumannii [25]): > 16 µg/mL; MIC (Klebsiella pneumoniae [32]): ≤ 0.12 µg/mL; MIC (Klebsiella pneumoniae [33]): ≤ 0.12 µg/mL; MIC (Klebsiella pneumoniae [34]): ≤ 0.12 µg/mL; MIC (Klebsiella pneumoniae [35]): ≤ 0.12 µg/mL; MIC (Klebsiella pneumoniae [36]): ≤ 0.12 µg/mL; MIC (Pseudomonas aeruginosa [37]): > 16 µg/mL; MIC (Acinetobacter baumannii [38]): > 16 µg/mL; MIC (Acinetobacter baumannii [39]): > 16 µg/mL; MIC (Acinetobacter baumannii [40]): > 16 µg/mL
